LEDGF integ inh: blocks HIV-1 LEDGF/p75-dependent DNA integration; TR-FRET IN-LEDGF/p75 DNA integration, Eu/Cy5; inhibition, % at 3.7 µM; 370,000 compounds, 0.64% hits; AID 743269;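 active means inhibition above the screen-wide mean plus 3 SD, cut at about 13% in these data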;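 further: signal is the Cy5 over europium emission ratio at 671 and 618 nm; 0% = plate median of compound wells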
MBD2 DNA inh: inhibitors of human MBD2 binding to methylated oligonucleotide; 370,000 compounds, 0.31% hits; inhibition, % at 4.4 µM; AID 686964; TR-FRET; in the data active means inhibition above about 13%
ATG4B inhibitor: ATG4B (human) cysteine protease inhibition. ATG4B cleavage of LC3-PLA2, NBD-HPC fluorescence, 1 h. 340,000 compounds, 0.51% hits. inhibition, % at 8.33 µM. Q9Y4P1; in the data active means inhibition above about 40%
Target sequence (Q9Y4P1 whole entry, looked up): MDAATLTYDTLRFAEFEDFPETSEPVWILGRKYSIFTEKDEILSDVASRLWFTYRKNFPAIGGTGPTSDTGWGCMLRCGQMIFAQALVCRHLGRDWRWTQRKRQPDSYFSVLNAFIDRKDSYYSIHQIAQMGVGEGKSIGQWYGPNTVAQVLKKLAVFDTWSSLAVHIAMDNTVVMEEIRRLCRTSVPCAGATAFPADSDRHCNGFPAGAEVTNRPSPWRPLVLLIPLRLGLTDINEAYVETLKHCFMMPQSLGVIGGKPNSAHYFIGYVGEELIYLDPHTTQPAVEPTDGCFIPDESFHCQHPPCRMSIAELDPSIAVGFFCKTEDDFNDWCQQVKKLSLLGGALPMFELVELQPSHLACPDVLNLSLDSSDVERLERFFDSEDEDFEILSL
UHRF1 MBD2 ctr: blocks human UHRF1 binding to methylated DNA. inhibition, % at 4.4 µM. UHRF1 binding to methylated oligo, TR-FRET. AID 687016. 370,000 compounds, 0.75% hits; in the data active means inhibition above about 21%;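 further: UHRF1 SRA domain binding a hemimethylated CpG hairpin DNA probe; 0% = median of test compound wells and 100% = reference inhibitor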
CSN inh: inhibitors of human CSN-mediated cullin deneddylation; inhibition, % at 12.5 µM; AID 651999; Q92905; 360,000 compounds, 0.38% hits; Purified CSN, SCF-Nedd8-OG deneddylation, fluorescence polarization;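 active means pattern-corrected inhibition above about 35%, with an unprinted fluorescence ratio check between 0.5 and 1.5, limit read from the data, passing the limit was not always enough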;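 further: 0% = enzyme with substrate and 100% = substrate without enzyme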
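Material: purified human Csn5 enzyme expressed in HEK293T cells / Medium: Tris buffer pH 7.5, NaCl, DTT, Tween-20, trehalose, ovalbumin / Compound dosing: 12.5 µM single point / Schedule: 90 min incubation of compound, enzyme and substrate at room temperature / Signal: fluorescence polarization of the substrate / Control set: no-enzyme wells high, enzyme-with-substrate wells low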
rCAG RNA binder: molecules binding r(CAG) RNA repeats; r(CAG) RNA repeat, TO-PRO-1 dye displacement fluorescence; inhibition, % at 3 µM; 370,000 compounds, 1.3% hits;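 active means inhibition above the plate cutoff, the mean of all test compounds on that plate plus 3 SD, cut at about 35% in these data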;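 further: 0% = DMSO alone and 100% = 100 µM mitoxantrone as full dye displacement; higher means more dye released from RNA so lower well fluorescence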
Starred values were filed as active, the others as inactive; nt = not tested or not shown. Hits are enriched below; roughly 3.1% of the tested compounds scored in any of these assays.

SMILES	LEDGF integ inh	MBD2 DNA inh	ATG4B inhibitor	UHRF1 MBD2 ctr	CSN inh	rCAG RNA binder
Cc1ccc(CSc2nnc(-c3cc(-c4ccc(C)cc4)n[nH]3)n2N)cc1	0	4	nt	-5	nt	7
O=C(O)Cn1nnnc1SCC(=O)Nc1ccccc1F	2	9	0	26*	-2	2
Cn1ccc2ccc(-c3ccc4c(c3)[C@]3(CCC[C@@H](OCc5ccccc5)[C@@H]3NC(=O)CCc3ccccc3)C(=O)N4Cc3ccccc3)cc21	-2	-2	nt	-1	nt	12
O=C(c1cccn2c(=O)c3ccccc3nc12)N1CCN(c2ccccn2)CC1	3	-4	5	2	4	0
Cc1n[nH]c(C)c1CCC(=O)N/N=C/C=C/c1ccccc1	-3	-3	12	88*	4	-6
COc1ccc2c(c1)NC(=O)[C@@]2(CCN1C(=O)c2ccccc2C1=O)c1[nH]c2ccccc2c1CCN1C(=O)c2ccccc2C1=O	-3	2	nt	-1	nt	nt
O=C(N/N=C/c1ccco1)c1cc(-c2ccccc2)nc2ccccc12	3	-3	1	-4	-2	7
O=C(OC1CC2CCC(C1)[N+]21CCCC1)C(O)(c1ccccc1)c1ccccc1 (stereo unspecified)	7	-4	nt	3	nt	4
COC(=O)c1ccc2nc(-c3ccc(C#N)cc3)c(Cc3cccc(Cl)c3)n2c1	1	3	nt	21*	6	12
CC1CCN(C(=O)c2ccc(S(=O)(=O)N3CCCC3)cc2)CC1	-4	2	-49	41*	-8	-3
O=C(O)C1CSC(c2ccco2)N1 (stereo unspecified)	48*	34*	8	65*	34	21
CCOC(=O)c1c(-c2ccc(C)cc2)csc1NC(=O)C1CC=CCC1C(=O)O (stereo unspecified)	0	-2	3	-3	0	2
COc1ccc(CN2C3=NC(c4ccccc4)CC(=O)N3/C(=C\c3ccccc3)C2c2ccccc2)c(OC)c1 (stereo unspecified)	-6	1	nt	0	nt	nt
COc1ccc(Cn2c(-c3ccc(C)cc3)nc3c(c(=O)c4ccccc4n3C)c2=O)cc1	1	4	21	-4	44*	5
CCOC(=O)CSc1nc2c(sc(=S)n2-c2ccccc2)c(=O)n1-c1ccc(OC)cc1OC	-1	1	6	0	3	10
CC(=O)Nc1ccc(S(=O)(=O)NCCNS(=O)(=O)c2ccc(NC(C)=O)cc2)cc1	-3	-4	-2	0	5	1
Cc1oc(-c2ccc(Cl)cc2)cc1-c1nn2c(-c3ccoc3C)nnc2s1	29*	7	8	23*	36*	30
Cc1cccc(-c2cccc3c4c([nH]c23)[C@@H]2C[C@H](N(C)C(=O)OCc3ccccc3)[C@H]([C@H](C)O)CN2CC4)c1	0	0	nt	-3	nt	8
COc1ccc(CNc2ccc(N3CCOCC3)cc2)cc1	1	4	0	2	2	0
Cc1ccnc(SCc2cc(=O)c(OC(=O)c3ccc(C#N)cc3)co2)n1	-4	-1	nt	1	nt	nt
Cc1sc(NC(=S)NC(=O)c2ccccc2)c(C#N)c1C	3	5	-3	3	0	8
CCOc1c(Cl)cc(C(=O)Nc2ccccc2C(=O)O)cc1Cl	-3	-3	12	1	2	51*
CCOc1ccccc1C(O)C1=CC(=O)c2ccccc2C1=O (stereo unspecified)	5	5	9	6	9	38*
Cc1ccc(Cc2c(-c3ccc(Cl)cc3)nc3cc(C)ccn23)cc1	4	1	nt	22*	1	5
COc1ccccc1NC(=S)NC(=O)c1c(-c2ccccc2Cl)noc1C	0	2	-17	24*	3	2
O=C(CCS(=O)(=O)c1ccccc1)Nc1ccc(F)cc1F	-2	1	nt	-1	nt	5

Screening results from PubChem.
